Laboratory results from ChEMBL document CHEMBL4311935, “Synthesis and antitumor activity of fluorouracil - oleanolic acid/ursolic acid/glycyrrhetinic acid conjugates” (Medchemcomm, 2019).
The source made the active and inactive calls. The rule behind the calls is not given here.

How the values were obtained:
[1] = system: A549; assay: Cytotoxicity against human A549 cells assessed as cell growth inhibition after 48 hrs by MTT assay; assay type: functional, cell-based; settings: A549, 48 h
[2] = system: MCF7; assay: Cytotoxicity against human MCF7 cells assessed as cell growth inhibition after 48 hrs by MTT assay; assay type: functional, cell-based; settings: MCF7, 48 h
[3] = system: Bel-7402; assay: Cytotoxicity against human Bel7402 cells assessed as cell growth inhibition after 48 hrs by MTT assay; assay type: functional, cell-based; settings: Bel-7402, 48 h
[4] = system: K562; assay: Cytotoxicity against human K562 cells assessed as cell growth inhibition after 48 hrs by MTT assay; assay type: functional, cell-based; settings: K562, 48 h
[5] = system: L02; assay: Cytotoxicity against human LO2 cells assessed as cell growth inhibition after 48 hrs by MTT assay; assay type: cell-based; settings: L02, 48 h
[6] = system: A549/TR; assay: Cytotoxicity against human A549/T cells assessed as cell growth inhibition after 48 hrs by MTT assay; assay type: functional, cell-based
[7] = system: NCI/ADR-RES; assay: Cytotoxicity against human MCF7/ADR cells assessed as cell growth inhibition after 48 hrs by MTT assay; assay type: functional, cell-based
[8] = system: Bel7402/5-FU; assay: Cytotoxicity against human Bel7402/5-FU cells assessed as cell growth inhibition after 48 hrs by MTT assay; assay type: functional, cell-based
[9] = system: K562/Adr; assay: Cytotoxicity against human K562/ADR cells assessed as cell growth inhibition after 48 hrs by MTT assay; assay type: functional, cell-based
[10] = system: A549; assay: Induction of apoptosis in human A549 cells assessed as stimulation of intracellular calcium influx by measuring fluorescence intensity at 10 to 15 uM after 48 hrs by Fluo-3/AM probe based flow cytometry analysis; assay type: functional, cell-based
How it was run: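 Cells were seeded in six-well plates for 24 h, then treated at 0, 10 or 15 μM for 48 h. They were harvested, washed three times in serum-free RPMI 1640 and loaded with Fluo-3 AM (0.5 μM) for 60 min. After two washes and resuspension in serum-free medium, fluorescence was measured immediately by flow cytometry.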

[11] = system: A549; assay: Induction of apoptosis in human A549 cells assessed as stimulation of ROS generation at 20 uM after 48 hrs by DCFH-DA staining-based flow cytometric analysis (reference value: 42.5 %); assay type: functional
[12] = system: A549; assay: Induction of apoptosis in human A549 cells assessed as stimulation of ROS generation at 25 uM after 48 hrs by DCFH-DA staining-based flow cytometric analysis (reference value: 42.5 %); assay type: functional
[13] = system: A549; assay: Induction of cell cycle arrest in human A549 cells assessed as accumulation at G1 phase at 10 uM after 48 hrs by RNase/propidium iodide staining based flow cytometry analysis (reference value: 70.63 %); assay type: functional
How it was run: (§1)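 A549 cells were grown in dishes for 24 h, then treated at 0, 10, 15 or 20 μM for 48 h. Cells were washed in cold PBS, fixed in cold 75% ethanol and held at −20 °C for 36 h. They were then treated with RNase A (100 μg mL–1) for 30 min and stained with propidium iodide (1 mg mL–1 stock) for 10 min in the dark before flow cytometry.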

[14] = system: A549; assay: Induction of cell cycle arrest in human A549 cells assessed as accumulation at G2 phase at 10 uM after 48 hrs by RNase/propidium iodide staining based flow cytometry analysis (reference value: 5.14 %); assay type: functional; how it was run: as §1
[15] = system: A549; assay: Induction of cell cycle arrest in human A549 cells assessed as accumulation at S phase at 10 uM after 48 hrs by RNase/propidium iodide staining based flow cytometry analysis (reference value: 24.23 %); assay type: functional; how it was run: as §1
[16] = system: A549; assay: Induction of cell cycle arrest in human A549 cells assessed as accumulation at G1 phase at 15 uM after 48 hrs by RNase/propidium iodide staining based flow cytometry analysis (reference value: 70.63 %); assay type: functional; how it was run: as §1
[17] = system: A549; assay: Induction of cell cycle arrest in human A549 cells assessed as accumulation at G2 phase at 15 uM after 48 hrs by RNase/propidium iodide staining based flow cytometry analysis (reference value: 5.14 %); assay type: functional; how it was run: as §1
[18] = system: A549; assay: Induction of cell cycle arrest in human A549 cells assessed as accumulation at S phase at 15 uM after 48 hrs by RNase/propidium iodide staining based flow cytometry analysis (reference value: 24.23 %); assay type: functional; how it was run: as §1
[19] = system: A549; assay: Induction of cell cycle arrest in human A549 cells assessed as accumulation at G1 phase at 20 uM after 48 hrs by RNase/propidium iodide staining based flow cytometry analysis (reference value: 70.63 %); assay type: functional; how it was run: as §1
[20] = system: A549; assay: Induction of cell cycle arrest in human A549 cells assessed as accumulation at G2 phase at 20 uM after 48 hrs by RNase/propidium iodide staining based flow cytometry analysis (reference value: 5.14 %); assay type: functional; how it was run: as §1
[21] = system: A549; assay: Induction of cell cycle arrest in human A549 cells assessed as accumulation at S phase at 20 uM after 48 hrs by RNase/propidium iodide staining based flow cytometry analysis (reference value: 24.23 %); assay type: functional; how it was run: as §1
[22] = system: A549; assay: Induction of apoptosis in human A549 cells assessed as early apoptotic cells at 10 uM after 48 hrs by AnnexinV-FITC/propidium iodide staining based flow cytometry analysis (reference value: 0.99 %); assay type: functional
[23] = system: A549; assay: Induction of apoptosis in human A549 cells assessed as late apoptotic cells at 10 uM after 48 hrs by AnnexinV-FITC/propidium iodide staining based flow cytometry analysis (reference value: 4.19 %); assay type: functional
[24] = system: A549; assay: Induction of apoptosis in human A549 cells assessed as early apoptotic cells at 15 uM after 48 hrs by AnnexinV-FITC/propidium iodide staining based flow cytometry analysis (reference value: 0.99 %); assay type: functional
[25] = system: A549; assay: Induction of apoptosis in human A549 cells assessed as late apoptotic cells at 15 uM after 48 hrs by AnnexinV-FITC/propidium iodide staining based flow cytometry analysis (reference value: 4.19 %); assay type: functional
[26] = system: A549; assay: Induction of apoptosis in human A549 cells assessed as early apoptotic cells at 20 uM after 48 hrs by AnnexinV-FITC/propidium iodide staining based flow cytometry analysis (reference value: 0.99 %); assay type: functional
[27] = system: A549; assay: Induction of apoptosis in human A549 cells assessed as late apoptotic cells at 20 uM after 48 hrs by AnnexinV-FITC/propidium iodide staining based flow cytometry analysis (reference value: 4.19 %); assay type: functional
[28] = system: A549; assay: Induction of apoptosis in human A549 cells assessed as activation of caspase-8 at 10 uM using FITC-DEVD-FMK as substrate after 48 hrs by flow cytometric analysis (reference value: 9.76 %); assay type: functional
[29] = system: A549; assay: Induction of apoptosis in human A549 cells assessed as activation of caspase-8 at 15 uM using FITC-DEVD-FMK as substrate after 48 hrs by flow cytometric analysis (reference value: 9.76 %); assay type: functional
[30] = system: A549; assay: Induction of apoptosis in human A549 cells assessed as activation of caspase-8 at 20 uM using FITC-DEVD-FMK as substrate after 48 hrs by flow cytometric analysis (reference value: 9.76 %); assay type: functional
[31] = system: A549; assay: Induction of apoptosis in human A549 cells assessed as activation of caspase-3 at 10 uM using FITC-DEVD-FMK as substrate after 48 hrs by flow cytometric analysis (reference value: 5.99 %); assay type: functional
[32] = system: A549; assay: Induction of apoptosis in human A549 cells assessed as activation of caspase-3 at 15 uM using FITC-DEVD-FMK as substrate after 48 hrs by flow cytometric analysis (reference value: 5.99 %); assay type: functional
[33] = system: A549; assay: Induction of apoptosis in human A549 cells assessed as activation of caspase-3 at 20 uM using FITC-DEVD-FMK as substrate after 48 hrs by flow cytometric analysis (reference value: 5.99 %); assay type: functional

Compound: CC1(C)[C@@H](O)CC[C@]2(C)[C@H]3C(=O)C=C4[C@@H]5C[C@@](C)(C(=O)OCCCCCCCCn6cc(F)c(=O)[nH]c6=O)CC[C@]5(C)CC[C@@]4(C)[C@]3(C)CC[C@@H]12
- IC50 [1]: 15.7 µM
- IC50 [2]: 12.9 µM
- IC50 [3]: 21 µM
- IC50 [4]: 9.8 µM
- IC50 [5]: 20.9 µM
- IC50 [6]: 20.7 µM
- IC50 [7]: 23.4 µM
- IC50 [8]: 19.8 µM
- IC50 [9]: 27 µM
- Activity [10]: Active
- Activity [11]: 40.5%
- Activity [12]: 34.9%
- Activity [13]: 73.61%
- Activity [14]: 5.58%
- Activity [15]: 20.81%
- Activity [16]: 76.07%
- Activity [17]: 4.27%
- Activity [18]: 19.66%
- Activity [19]: 92.18%
- Activity [20]: 2.81%
- Activity [21]: 5.01%
- Activity [22]: 1.61%
- Activity [23]: 5.43%
- Activity [24]: 2.71%
- Activity [25]: 31.91%
- Activity [26]: 3.5%
- Activity [27]: 46.4%
- Activity [28]: 9.26%
- Activity [29]: 12.7%
- Activity [30]: 32.4%
- Activity [31]: 24.5%
- Activity [32]: 50.9%
- Activity [33]: 64.7%
